We go through four compounds from publication PMC6407737 (Targeted Oncology, 2019).

Molecules are shown by their SMILES. Entries after “also recorded” stand apart in the source; their conditions may differ. Where two headings read alike, the source gives them in different places. Marks after values point to notes of the source that are not given here.

A short description of data set [1]: Phase I dose-finding study: safety, DLT and MTD. The format is in vivo, human. In a few lines: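 Open-label 3 + 3 dose escalation in cohorts of three to six patients. Oral dosing was once daily, continuous, in 28-day cycles, starting at 50 mg, with 100 and 200 mg planned. DLT was assessed during cycle 1. MTD was the highest level with DLT in none or one of six patients, followed by an expansion cohort at that dose. AEs were graded by CTCAE v4.03 in all patients receiving ≥1 dose.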

Data set [2] can be described thus: Plasma and urine pharmacokinetics in cycle 1. The format is in vivo, human.
Data set [3] concerns advanced or metastatic solid tumors. Description: Investigator-assessed anti-tumor activity, RECIST version 1.1. The format is in vivo, human. In a few lines:
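Open-label phase I study in Japanese and Taiwanese patients (ECOG 0–1) given oral drug once daily, continuously, in 28-day cycles at 50, 100 or 200 mg. CT/MRI at screening, at end of cycle 2, then every two cycles until treatment ended. Objective response was CR or PR; disease control was CR, PR or SD. Evaluable patients had baseline plus ≥1 post-baseline assessment. Analysis was descriptive on patients receiving ≥1 dose.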

For data set [4] the following is noted: cited from earlier work.
For data set [5], the system named is advanced or metastatic non-hematologic malignancies. Conditions: FIH study; cited from earlier work.
The next data set has as its system MiaPaCa2 xenograft. Conditions: QD; cited from earlier work.
The conditions of data set [6]: rats; cited from earlier work.
For data set [7] the following is noted: dogs; cited from earlier work.
For data set [8] the following is noted: liquid dispersion vs. tablet; with/without a high-calorie meal; cited from earlier work.
In another data set the test system is advanced solid tumors. Conditions: mixed populations of patients with advanced solid tumors; cited from earlier work.
For data set [9] the following is noted: at lesser frequency than BI 853520; cited from earlier work.
[10] abbreviates: 200 mg QD, N = 10, geometric mean.

Regarding `COc1cc(C(=O)NC2CCN(C)CC2)c(F)cc1Nc1ncc(C(F)(F)F)c(Oc2cccc3c2C(=O)N(C)C3)n1` [BI 853520], the “evaluable patients treated at the MTD who experienced DLT” value in data set [1] (200 mg QD) is “two of 15”. In data set [1] (21 treated patients), the “drug-related serious AEs” value is on record as “None of the SAEs was considered drug-related”, the “patients who discontinued treatment due to AEs” value is 19%, the “patients with drug-related adverse events” value is 90% and the “patients with drug-related diarrhea” value is given as 38%. Further, in [1] (21 treated patients), the “patients with drug-related nausea” value amounted to 29%, the “patients with drug-related proteinuria” value was 48%, the “patients with drug-related vomiting” value is given as 19% and the “patients with serious AEs (SAEs)” value was 24%. Moreover, the “dose-limiting toxicities during cycle 1” value in [1] (50, 100, or 200 mg cohorts) was “no dose-limiting toxicities were observed; also recorded: no DLTs were observed”. In addition, in data set [1] (N = 21, all dose cohorts), the “Any drug-related AE” value is listed as 19 (90) N (%), the “Drug-related AE: AST increased” value is 1 (5) N (%), the “Drug-related AE: Abdominal pain upper” value is 1 (5) N (%) and the “Drug-related AE: Anemia” value is 1 (5) N (%). Further, in data set [1] (N = 21, all dose cohorts), the “Drug-related AE: Back pain” value was 1 (5) N (%), the “Drug-related AE: Blood bilirubin increased” value was 1 (5) N (%), the “Drug-related AE: Blood creatinine increased” value is listed as 1 (5) N (%) and the “Drug-related AE: Decreased appetite” value was 2 (10) N (%). Also, in [1] (N = 21, all dose cohorts), the “Drug-related AE: Dehydration” value is 1 (5) N (%), the “Drug-related AE: Diarrhea” value is 8 (38) N (%), the “Drug-related AE: Dupuytren’s contracture” value was 2 (10) N (%) and the “Drug-related AE: Erectile dysfunction” value is reported as 1 (5) N (%). Further, in [1] (N = 21, all dose cohorts), the “Drug-related AE: Fatigue” value is given as 1 (5) N (%), the “Drug-related AE: Inguinal hernia” value is listed as 1 (5) N (%), the “Drug-related AE: Nausea” value is 6 (29) N (%) and the “Drug-related AE: Proteinuria” value is 10 (48) N (%). Moreover, in data set [1] (N = 21, all dose cohorts), the “Drug-related AE: Rash, maculo-papular” value is reported as 2 (10) N (%) and the “Drug-related AE: Vomiting” value is 4 (19) N (%). Also, the “maximum tolerated dose (MTD)” value in data set [1] (QD continuous daily dosing, 28-day cycles, Japanese and Taiwanese patients) came to 200 mg. The “DLTs reported overall during the study” value in data set [1] (all treated patients, all cycles) is “three of 21”. In addition, the “cumulative fraction excreted in urine” value in data set [2] (200 mg QD cohort) is “less than 9%”. Moreover, in [2] (setting [10]), the “RA,AUC (accumulation ratio, AUC at steady state / single dose)” value turned out to be 2.15 and the “RA,Cmax (accumulation ratio, Cmax at steady state / single dose)” value was determined as 1.62. Further, the trough plasma concentrations result in data set [2] (cycle 1, repeated QD dosing) was “stable from day 8 to day 28”. In data set [2] (human, plasma, oral, 200 mg, AUC0−∞, single dose, 200 mg QD cohort, N = 15, geometric mean), the AUC(0-inf) (in general, the area under the concentration-time curve extrapolated to infinity) worked out at 26.3 µM·h. Besides, in [2] (human, plasma, oral, 200 mg, AUCτ,1, single dose, 200 mg QD cohort, N = 15, geometric mean), the AUC (commonly the area under the concentration-time curve, a measure of exposure) turned out to be 15.3 µM·h. The concentration in data set [2] (human, plasma, oral, 200 mg, Cmax, single dose, 200 mg QD cohort, N = 15, geometric mean) peaked (Cmax) at 1570 nM. Also, the Vd/F (commonly the volume of distribution divided by bioavailability) in data set [2] (human, plasma, oral, 200 mg, Vz/F, single dose, 200 mg QD cohort, N = 15, geometric mean) was 391 L. In addition, the Tmax – broadly, the time from dosing to the highest level – in data set [2] (human, plasma, oral, 200 mg, tmax, single dose, 200 mg QD cohort, N = 15, median) worked out at 2 h. Moreover, the half-life (in general, the time in which the quantity being followed falls by half) in [2] (human, plasma, oral, 200 mg, t½, single dose, 200 mg QD cohort, N = 15, geometric mean) was 1250 min. The “tmax,ss” value in data set [2] (multiple dose, steady state day 28, 200 mg QD, N = 10, median) worked out at 2.94 h. The “CL/F,ss” value in data set [2] (multiple dose, steady state, 200 mg QD, N = 10, geometric mean) amounted to 155 mL/min. For the same compound, the “fe0−24,ss” value in data set [2] (multiple dose, steady state, 200 mg QD, urine, N = 10, geometric mean) was found to be 8.86%. Further, the apparent clearance (CL/F) (commonly clearance divided by bioavailability, as obtained after extravascular dosing) in data set [2] (single dose, 200 mg QD cohort, N = 15, geometric mean) is 216 mL/min. The “fe0–24” value in data set [2] (single dose, 200 mg QD cohort, urine, data for 13 patients, geometric mean) is 5.60^b %. In data set [3] (21 treated patients), the “confirmed objective response rate” value turned out to be 5%, the disease control rate is recorded as 29% and the “patients with progressive disease” value came out at 57%. In data set [3] (N = 21), the “Best confirmed response: Complete response” value is on record as 0 N (%), the “Best confirmed response: Progressive disease” value was 12 (57) N (%) and the “Best confirmed response: Stable disease” value is 5 (24)^d N (%). Besides, the “Best confirmed response: Objective response” value in data set [3] (N = 21, complete response or partial response) is on record as 1 (5) N (%). Besides, the “Best confirmed response: Disease control” value in data set [3] (N = 21, complete response, partial response, or stable disease) is listed as 6 (29) N (%). For the same compound, the “Best confirmed response: Partial response” value in data set [3] (N = 21, patient with gastric cancer (100 mg cohort)) was 1 (5)^c N (%). The “median duration of disease control” value in data set [3] (six patients with confirmed disease control) came to 3.7 months. For the same compound, the “DLTs or DRAEs of grade ≥ 2” value in data set [4] (50 mg QD or 100 mg QD) is listed as “neither 50 mg QD or 100 mg QD had resulted in dose-limiting toxicities”. Besides, the “maximum tolerated dose (MTD)” value in [4] (QD continuous dosing, predominantly (92%) Caucasian population) is reported as 200 mg. In addition, in data set [4] (dose expansion phase of the FIH study), the “patients with grade 3 proteinuria” value is recorded as 21%. Besides, in data set [5], the disease control rate is on record as 27%, the “median duration of disease control” value is 3.3 months and the radiographic objective responses entry was “no radiographic objective responses were reported”. Besides, in the data set on MiaPaCa2 xenograft, the active dose was 12.5 mg/kg. Besides, in [6], the “principal toxicological target organs” value is “gastrointestinal tract and liver”. Also, the “principal toxicological target organs” value in [7] is “gastrointestinal tract and liver”. Further, the “impact of formulation and food on pharmacokinetics” value in data set [8] is reported as “neither formulation (liquid dispersion vs. tablet) nor administration with/without a high-calorie meal have notable impact”.
For `CONC(=O)c1ccccc1Nc1cc(Nc2cc(C)nn2C(C)C)ncc1Cl` [GSK2256098], the “anti-tumor activity in phase I” value in the data set with advanced solid tumors is on record as “evidence of disease stabilization”. Also, the proteinuria entry in data set [9] is recorded as “Proteinuria has been reported”.
For the compound `CN(c1ncccc1CNc1nc(Nc2ccc3c(c2)CC(=O)N3)ncc1C(F)(F)F)S(C)(=O)=O` [PF-00562271], the “anti-tumor activity in phase I” value in the data set with advanced solid tumors is reported as “evidence of disease stabilization”. For the same compound, the proteinuria entry in [9] is on record as “Proteinuria has been reported”.
On to `CNC(=O)c1ccc(Nc2ncc(C(F)(F)F)c(NCc3nccnc3N(C)S(C)(=O)=O)n2)cc1` [VS-6063], for which the “anti-tumor activity in phase I” value in the data set with advanced solid tumors was “evidence of disease stabilization”.
